Among the data in ChEMBL document CHEMBL1145026, “Synthesis and antibacterial activity of 6-O-arylbutynyl ketolides with improved activity against some key erythromycin-resistant pathogens” (2003) are MIC values, retold here.

What all share (assay type): functional
Assay [1] deals with Staphylococcus aureus. Description: In Vitro antibacterial activity against Staphylococcus aureus 1775 (ermA-c strain). The method in brief:
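Methicillin-resistant (MRSA) strain. Minimum inhibitory concentration read by agar dilution, following NCCLS recommendations.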

Assay [2] has as its system Streptococcus pneumoniae. Description: In Vitro antibacterial activity against Streptococcus pneumoniae 5979 (ermB strain). The method in brief: (§1)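 Strains with MLSB resistance encoded by ermB. MICs obtained by agar dilution as recommended by NCCLS.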
Assay [3] concerns Streptococcus pneumoniae. Description: In Vitro antibacterial activity against Streptococcus pneumoniae ATCC 6303 (Ery-S strain). A digest of the protocol:
(§2)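 Agar dilution method per NCCLS recommendations, with activity reported as minimum inhibitory concentration.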

For a further assay, the system named is Haemophilus influenzae. Description: In Vitro antibacterial activity against H. flu DILL (Amp-R strain). The method in brief:
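MIC by agar dilution following NCCLS recommendations. Test organism is H. influenzae DILL, an ampicillin-resistant strain carrying a β-lactamase-positive determinant.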

Assay [4] relates to Streptococcus pyogenes. Description: In Vitro antibacterial ativity against Streptococcus pyogenes PIU2548 (mefA strain). The method in brief: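 Tested on a mefA-encoded efflux-resistant strain. The endpoint is the MIC by NCCLS-recommended agar dilution.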
Assay [5] has as its system Streptococcus pyogenes. Description: In Vitro antibacterial ativity against Streptococcus pyogenes EES61 (Ery-S strain). A digest of the protocol: as §2
In assay [6] the test system is Streptococcus pyogenes. Description: In Vitro antibacterial ativity against Streptococcus pyogenes 930 (ermB strain). The method in brief:
as §1

Assay [7] relates to Streptococcus pneumoniae. Description: In Vitro antibacterial activity against Streptococcus pneumoniae 5649 (mefE strain). The method in brief:
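Efflux-resistant strain carrying mefE. MIC determined by the agar dilution method recommended by NCCLS.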

The test system of assay [8] is Staphylococcus aureus. Description: In Vitro antibacterial activity against Staphylococcus aureus A5177 (ermA-i strain). A digest of the protocol: (§3)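 MIC by agar dilution following NCCLS recommendations, against S. aureus.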
Assay [9] has as its system Staphylococcus aureus. Description: In Vitro antibacterial activity against Staphylococcus aureus ATCC 6538P (Ery-S […] strain). A digest of the protocol:
as §3

Each structure is given as a SMILES string. In brackets after ≈: the same amount, converted by molar mass.

Turning to `CC[C@H]1OC(=O)[C@H](C)C(=O)[C@H](C)[C@@H](O[C@@H]2O[C@H](C)C[C@H](N(C)C)[C@H]2O)[C@@](C)(OCC#CCc2ccccc2)C[C@@H](C)C(=O)[C@H](C)[C@H]2NC(=O)O[C@@]21C`, the MIC is greater than 100 µg/mL in the assay on Staphylococcus aureus [1]; 16 µg/mL (≈ 22 µM) with Streptococcus pneumoniae [2]; 0.03 µg/mL (≈ 0.0413 µM) in the assay on Streptococcus pneumoniae [3]; 2 µg/mL (≈ 2.75 µM) in the assay with Haemophilus influenzae; 0.25 µg/mL (≈ 0.344 µM) against Streptococcus pyogenes [4]; 0.06 µg/mL (≈ 0.0825 µM) against Streptococcus pyogenes [5]. In addition, the MIC was determined as 128 µg/mL (≈ 176 µM) against Streptococcus pyogenes [6], 0.25 µg/mL (≈ 0.344 µM) against Streptococcus pneumoniae [7], 0.2 µg/mL (≈ 0.275 µM) against Staphylococcus aureus [8] and 0.2 µg/mL (≈ 0.275 µM) against Staphylococcus aureus [9].
With `CC[C@H]1OC(=O)[C@@](C)(F)C(=O)[C@H](C)[C@@H](O[C@@H]2O[C@H](C)C[C@H](N(C)C)[C@H]2O)[C@@](C)(OCC#CCc2ccc(-c3csnn3)cc2)C[C@@H](C)C(=O)[C@H](C)[C@H]2NC(=O)O[C@@]21C`, the MIC against Staphylococcus aureus [1] is greater than 100 µg/mL; against Streptococcus pneumoniae [2], 4 µg/mL (≈ 4.83 µM); against Streptococcus pneumoniae [3] it was 0.015 µg/mL (≈ 0.0181 µM); in the assay with Haemophilus influenzae, 4 µg/mL (≈ 4.83 µM); with Streptococcus pyogenes [4], 0.25 µg/mL (≈ 0.302 µM); against Streptococcus pyogenes [5], 0.03 µg/mL (≈ 0.0362 µM). The MIC in the assay with Streptococcus pyogenes [6] came out at 4 µg/mL (≈ 4.83 µM); with Streptococcus pneumoniae [7], 0.5 µg/mL (≈ 0.603 µM); in the assay with Staphylococcus aureus [8], 0.05 µg/mL (≈ 0.0603 µM); in the assay on Staphylococcus aureus [9] it was 0.05 µg/mL (≈ 0.0603 µM).
In the case of `CC[C@H]1OC(=O)[C@H](C)C(=O)[C@H](C)[C@@H](O[C@@H]2O[C@H](C)C[C@H](N(C)C)[C@H]2O)[C@@](C)(OCC#CCc2ccc(-c3csnn3)cc2)C[C@@H](C)C(=O)[C@H](C)[C@H]2NC(=O)O[C@@]21C`, the MIC is greater than 100 µg/mL with Staphylococcus aureus [1]; 8 µg/mL (≈ 9.86 µM) in the assay with Streptococcus pneumoniae [2]; less than 0.004 µg/mL in the assay with Streptococcus pneumoniae [3]; 2 µg/mL (≈ 2.47 µM) in the assay on Haemophilus influenzae; 0.125 µg/mL (≈ 0.154 µM) against Streptococcus pyogenes [4]; 0.03 µg/mL (≈ 0.037 µM) against Streptococcus pyogenes [5]. The MIC came to 4 µg/mL (≈ 4.93 µM) against Streptococcus pyogenes [6], 0.25 µg/mL (≈ 0.308 µM) in the assay with Streptococcus pneumoniae [7], 0.1 µg/mL (≈ 0.123 µM) in the assay with Staphylococcus aureus [8] and 0.05 µg/mL (≈ 0.0617 µM) against Staphylococcus aureus [9].
For `CC[C@H]1OC(=O)[C@H](C)C(=O)[C@H](C)[C@@H](O[C@@H]2O[C@H](C)C[C@H](N(C)C)[C@H]2O)[C@@](C)(OCC#CCc2cnc3ccccc3c2)C[C@@H](C)C(=O)[C@H](C)[C@H]2NC(=O)O[C@@]21C`, the MIC in the assay with Staphylococcus aureus [1] was greater than 100 µg/mL; against Streptococcus pneumoniae [2], 2 µg/mL (≈ 2.57 µM); in the assay on Streptococcus pneumoniae [3], less than 0.004 µg/mL; with Haemophilus influenzae, 2 µg/mL (≈ 2.57 µM); in the assay with Streptococcus pyogenes [4], 0.25 µg/mL (≈ 0.321 µM); against Streptococcus pyogenes [5], 0.015 µg/mL (≈ 0.0193 µM). Also, the MIC against Streptococcus pyogenes [6] turned out to be 16 µg/mL (≈ 20.6 µM); against Streptococcus pneumoniae [7] it was 0.25 µg/mL (≈ 0.321 µM); against Staphylococcus aureus [8] it was 0.1 µg/mL (≈ 0.129 µM); in the assay on Staphylococcus aureus [9] it was 0.1 µg/mL (≈ 0.129 µM).
Take `CC[C@H]1OC(=O)[C@H](C)C(=O)[C@H](C)[C@@H](O[C@@H]2O[C@H](C)C[C@H](N(C)C)[C@H]2O)[C@@](C)(OCC#CCc2ccc(-c3cccnc3)cc2)C[C@@H](C)C(=O)[C@H](C)[C@H]2NC(=O)O[C@@]21C`: the MIC was greater than 100 µg/mL in the assay with Staphylococcus aureus [1]; 0.125 µg/mL (≈ 0.155 µM) in the assay on Streptococcus pneumoniae [2]; less than 0.004 µg/mL in the assay on Streptococcus pneumoniae [3]; 4 µg/mL (≈ 4.98 µM) in the assay on Haemophilus influenzae; 0.125 µg/mL (≈ 0.155 µM) in the assay with Streptococcus pyogenes [4]; less than 0.004 µg/mL with Streptococcus pyogenes [5]. In addition, the MIC against Streptococcus pyogenes [6] is 8 µg/mL (≈ 9.95 µM); with Streptococcus pneumoniae [7] it was 0.125 µg/mL (≈ 0.155 µM); against Staphylococcus aureus [8] it was 0.02 µg/mL (≈ 0.0249 µM); in the assay on Staphylococcus aureus [9], 0.02 µg/mL (≈ 0.0249 µM).
For `CC[C@H]1OC(=O)[C@H](C)C(=O)[C@H](C)[C@@H](O[C@@H]2O[C@H](C)C[C@H](N(C)C)[C@H]2O)[C@@](C)(OCC#CCc2ccc(-c3cnccn3)cc2)C[C@@H](C)C(=O)[C@H](C)[C@H]2NC(=O)O[C@@]21C`, the MIC with Staphylococcus aureus [1] is greater than 100 µg/mL; in the assay on Streptococcus pneumoniae [2], 0.03 µg/mL (≈ 0.0373 µM); in the assay with Streptococcus pneumoniae [3] it was less than 0.004 µg/mL; against Haemophilus influenzae it was 4 µg/mL (≈ 4.97 µM); in the assay with Streptococcus pyogenes [4] it was 0.015 µg/mL (≈ 0.0186 µM); against Streptococcus pyogenes [5], less than 0.004 µg/mL. In addition, the values for the MIC with Streptococcus pyogenes [6], against Staphylococcus aureus [8] and against Staphylococcus aureus [9] were 4 µg/mL (≈ 4.97 µM), 0.02 µg/mL (≈ 0.0248 µM) and 0.02 µg/mL (≈ 0.0248 µM), respectively.
With `CC[C@H]1OC(=O)[C@H](C)[C@@H](O[C@H]2C[C@@](C)(OC)[C@@H](O)[C@H](C)O2)[C@H](C)[C@@H](O[C@@H]2O[C@H](C)C[C@H](N(C)C)[C@H]2O)[C@](C)(O)C[C@@H](C)C(=O)[C@H](C)[C@@H](O)[C@]1(C)O` [ERYTHROMYCIN], the MIC in the assay with Staphylococcus aureus [1] was greater than 128 µg/mL; in the assay with Streptococcus pneumoniae [2], greater than 128 µg/mL; in the assay on Streptococcus pneumoniae [3] it was 0.015 µg/mL (≈ 0.0204 µM); in the assay with Haemophilus influenzae, 4 µg/mL (≈ 5.45 µM); against Streptococcus pyogenes [4], 8 µg/mL (≈ 10.9 µM); against Streptococcus pyogenes [5] it was 0.015 µg/mL (≈ 0.0204 µM). Besides, the MIC is greater than 128 µg/mL with Streptococcus pyogenes [6], 4 µg/mL (≈ 5.45 µM) against Streptococcus pneumoniae [7], greater than 128 µg/mL in the assay on Staphylococcus aureus [8] and 0.5 µg/mL (≈ 0.681 µM) in the assay with Staphylococcus aureus [9].
For the compound `CC[C@H]1OC(=O)[C@H](C)C(=O)[C@H](C)[C@@H](O[C@@H]2O[C@H](C)C[C@H](N(C)C)[C@H]2O)[C@](C)(OC)C[C@@H](C)C(=O)[C@H](C)[C@H]2N(CCCCn3cnc(-c4cccnc4)c3)C(=O)O[C@]12C` [TELITHROMYCIN], the MIC in the assay with Staphylococcus aureus [1] was greater than 100 µg/mL; in the assay on Streptococcus pneumoniae [2] it was 8 µg/mL (≈ 9.85 µM); with Streptococcus pneumoniae [3], 0.004 µg/mL (≈ 0.00493 µM); in the assay with Haemophilus influenzae it was 2 µg/mL (≈ 2.46 µM); with Streptococcus pyogenes [4] it was 2 µg/mL (≈ 2.46 µM); against Streptococcus pyogenes [5] it was 0.004 µg/mL (≈ 0.00493 µM). Moreover, the MIC against Streptococcus pyogenes [6] is 8 µg/mL (≈ 9.85 µM); with Streptococcus pneumoniae [7], 0.5 µg/mL (≈ 0.616 µM); against Staphylococcus aureus [8], 0.1 µg/mL (≈ 0.123 µM); with Staphylococcus aureus [9] it was 0.1 µg/mL (≈ 0.123 µM).
